Source: ChEMBL document CHEMBL1126926, “Nonprostanoid prostacyclin mimetics. 5. Structure-activity relationships associated with [3-[4-(4,5-diphenyl-2-oxazolyl)-5- oxazolyl]phenoxy]acetic acid” (J Med Chem, 1993)

Assays:
Homo sapiens [1] = organism: Homo sapiens; assay: (§1) In vitro inhibition of 5.86 uM ADP-induced human platelet aggregation in platelet rich plasma (PRP); type: functional
In short: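 Human blood drawn into 1/10 volume 3.8% sodium citrate and spun 10 min at 140g to give platelet-rich plasma. Compound in DMSO added to PRP 3 min before 5.86 μM ADP. Aggregation read by Born turbidimetric aggregometry (Mustard modification) against vehicle controls over various concentrations. IC50 taken from dose-response curves, single determinations or mean of duplicates.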

Homo sapiens [2] = organism: Homo sapiens; assay: Inhibitory concentration for displacing [3H]iloprost from human platelet membrane at 5.4 nM at 37 degree C
Homo sapiens [3] = organism: Homo sapiens; assay: as §1; type: functional; remark: listed apart in the source
Homo sapiens [4] = organism: Homo sapiens; assay: Compound tested for percent inhibition against 5.86 uM ADP-induced human platelet aggregation in platelet rich plasma (PRP); type: functional
In short: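 Citrated human PRP (blood spun 10 min at 140g) preincubated 3 min with compound in DMSO, then challenged with 5.86 μM ADP. Born aggregometry (Mustard modification), compared with vehicle controls. Value is percent inhibition at a single stated concentration, from a single experiment or mean of duplicates.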

| Compound | IC50 (Homo sapiens [1]) [nM] | also measured |
| --- | --- | --- |
| O=C(O)CCCCCCCCc1nc(-c2ccccc2)c(-c2ccccc2)o1 | 2500 |  |
| O=C(O)COc1cccc(-c2ocnc2-c2nc(-c3ccccc3)c(-c3ccccc3)o2)c1 |  | IC50 (Homo sapiens [2]): 5.4 nM; IC50 (Homo sapiens [3]): 27 nM |
| c1ccc(-c2nc(-c3ncoc3-c3cccc(OCc4nn[nH]n4)c3)oc2-c2ccccc2)cc1 | 130 |  |
| O=C(O)COc1cccc(-c2ocnc2-c2nc(-c3ccccc3)c(-c3ccccc3)[nH]2)c1 | 30 |  |
| Cc1nc(-c2nc(-c3ccccc3)c(-c3ccccc3)o2)c(-c2cccc(OCC(=O)O)c2)o1 |  | IC50 (Homo sapiens [2]): 36.6 nM; IC50 (Homo sapiens [3]): 50 nM |
| O=C(O)COc1cccc(-c2[nH]ncc2-c2nc(-c3ccccc3)c(-c3ccccc3)o2)c1 |  | IC50 (Homo sapiens [3]): 180 nM |
| O=C(O)CCCc1ocnc1-c1nc(-c2ccccc2)c(-c2ccccc2)o1 | > 80000 | Inhibition (Homo sapiens [4]): 44% |
| O=C(O)COc1cccc(/C=C\c2nc(-c3ccccc3)c(-c3ccccc3)o2)c1 |  | IC50 (Homo sapiens [2]): 6 nM |
| O=C(O)CCCOc1ccccc1-c1nc(-c2ccccc2)c(-c2ccccc2)o1 | > 75000 |  |
| Cn1ncc(-c2nc(-c3ccccc3)c(-c3ccccc3)o2)c1-c1cccc(OCC(=O)O)c1 |  | IC50 (Homo sapiens [2]): 337 nM; IC50 (Homo sapiens [3]): 1060 nM |
| O=C(O)COc1cccc(-c2ocnc2-c2nnc(-c3ccccc3)n2-c2ccccc2)c1 | > 70000 |  |
| O=C(O)CCCCc1ocnc1-c1nc(-c2ccccc2)c(-c2ccccc2)o1 | 15900 |  |
| Cn1cc(-c2nc(-c3ccccc3)c(-c3ccccc3)o2)c(-c2cccc(OCC(=O)O)c2)n1 |  | IC50 (Homo sapiens [2]): 302 nM; IC50 (Homo sapiens [3]): 650 nM |
| O=C(O)COc1cccc(-c2ocnc2-c2nc(-c3ccsc3)c(-c3ccsc3)o2)c1 | 450 |  |
| CCCCC[C@H](O)/C=C/[C@@H]1[C@H]2C/C(=C/CCCC(=O)O)O[C@H]2C[C@H]1O [EPOPROSTENOL] | 8 |  |
| CC#CCC(C)[C@H](O)/C=C/[C@@H]1[C@H]2C/C(=C/CCCC(=O)O)C[C@H]2C[C@H]1O (some centres not stated) [ILOPROST] |  | IC50 (Homo sapiens [2]): 47.7 nM |

Further lines, with some results ahead:

| IC50 (Homo sapiens [1]) [nM] | Compound | also measured |
| --- | --- | --- |
| > 75000 | O=C(O)CCCCOc1ccccc1-c1nc(-c2ccccc2)c(-c2ccccc2)o1 |  |
| 7200 | O=C(O)CCCCCc1ocnc1-c1nc(-c2ccccc2)c(-c2ccccc2)o1 |  |
| 11100 | O=C(O)COc1cccc(-c2ccccc2-c2nc(-c3ccccc3)c(-c3ccccc3)o2)c1 |  |
| 420 | O=C(O)CCCCCCc1ocnc1-c1nc(-c2ccccc2)c(-c2ccccc2)o1 |  |
| > 76000 | N#CCOc1cccc(-c2ocnc2-c2nc(-c3ccccc3)c(-c3ccccc3)o2)c1 | Inhibition (Homo sapiens [4]): 14% |
| > 72000 | O=C(O)COc1cccc(-c2ocnc2-c2onc(-c3ccccc3)c2-c2ccccc2)c1 | Inhibition (Homo sapiens [4]): 36% |
| > 73000 | O=C(O)COc1ccc(-c2ocnc2-c2nc(-c3ccccc3)c(-c3ccccc3)o2)cc1 | Inhibition (Homo sapiens [4]): 44% |
| 11600 | O=C(O)CCCCCCCc1ocnc1-c1nc(-c2ccccc2)c(-c2ccccc2)o1 |  |
| 150 | O=C(O)COc1cccc(-c2ocnc2-c2nc(-c3ccccc3)c(-c3ccccc3)s2)c1 |  |
| > 60000 | O=C(O)COc1cccc(-c2oc(-c3ccccc3)nc2-c2nc(-c3ccccc3)c(-c3ccccc3)o2)c1 | Inhibition (Homo sapiens [4]): 36% |
| 160 | O=C(O)COc1cccc(-c2ncoc2-c2nc(-c3ccccc3)c(-c3ccccc3)o2)c1 |  |
| 100 | Cc1ccc(-c2nc(-c3ncoc3-c3cccc(OCC(=O)O)c3)oc2-c2ccc(C)cc2)cc1 |  |
